High-throughput results from PubChem.
Only some compounds are listed: those with a hit (about 2.5% of all), similar ones and a draw of the others.
GRK2 inh: human GRK2 inhibition via aptamer displacement; bead flow cytometry, FAM-aptamer displacement from GRK2; inhibition of aptamer binding, % at 10 µM; 330,000 tested, 0.59% active; AID 488847;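 active means inhibition of aptamer binding above 40%, roughly 3 SD of noise, on plates passing a quality check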;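 further: median bead fluorescence of bound FAM aptamer so fluorescent compounds give negative values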
B2AR ag: activates human beta-2 adrenergic receptor causing internalization. Am2.2-beta2AR cells, FAP receptor internalization, flow cytometry. 340,000 tested, 0.43% active. AID 504454. response, % (test concentration not listed). P07550;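 active means response above a set limit, near 3 SD of response in nonfluorescent compounds, cut at about 42% in these data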
Target sequence (P07550 whole entry, looked up): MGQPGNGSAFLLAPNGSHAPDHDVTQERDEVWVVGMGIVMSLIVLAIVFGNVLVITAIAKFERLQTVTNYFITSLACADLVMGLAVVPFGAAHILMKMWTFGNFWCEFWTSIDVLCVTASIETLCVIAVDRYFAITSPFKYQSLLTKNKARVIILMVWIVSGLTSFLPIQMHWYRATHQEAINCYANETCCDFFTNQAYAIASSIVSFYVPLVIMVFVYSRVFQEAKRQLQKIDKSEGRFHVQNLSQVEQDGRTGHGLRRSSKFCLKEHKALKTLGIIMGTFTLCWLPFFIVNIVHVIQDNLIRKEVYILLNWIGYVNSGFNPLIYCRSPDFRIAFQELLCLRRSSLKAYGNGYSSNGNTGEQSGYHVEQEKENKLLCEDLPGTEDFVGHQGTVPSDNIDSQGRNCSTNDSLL
ABHD5-PLIN5 inh: ABHD5-PLIN5 protein interaction inhibition. Q00G26+Q8WTS1. Split G. princeps luciferase complementation, luminescence, 4 h. inhibition, % at 4 µM. 360,000 tested, 0.78% active;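 active means inhibition above the mean inhibition across every tested compound plus 3 SD, cut at about 22% in these data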;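 further: 0% = DMSO only wells and the 100% control is not disclosed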
NadD inh: inhibitors of Staphylococcus aureus NadD | purified NadD enzyme, colorimetric absorbance read-out | inhibition, % at 20 µM | 360,000 tested, 0.78% active; in the data active means inhibition above about 26%
SENP1 inh: SENP1 (human) catalytic domain inhibition; inhibition, % at 10 µM; 360,000 tested, 0.21% active; Q9P0U3; AID 624204; recombinant SENP1 catalytic domain, CyPet-SUMO1-YPet FRET cleavage;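 active means inhibition at least 30% at 10 µM, raw YFP signal under a set limit, fluorescence ratio 0.5 to 1.5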;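 further: 0% = enzyme with DMSO and 100% = no enzyme wells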
Target sequence (Q9P0U3 419-644 limits assumed): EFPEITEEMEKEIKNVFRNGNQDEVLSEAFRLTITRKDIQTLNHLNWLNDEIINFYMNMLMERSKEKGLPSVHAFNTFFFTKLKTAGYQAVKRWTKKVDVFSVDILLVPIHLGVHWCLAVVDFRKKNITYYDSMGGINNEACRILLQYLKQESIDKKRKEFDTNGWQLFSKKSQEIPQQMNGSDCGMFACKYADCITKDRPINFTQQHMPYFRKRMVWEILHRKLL
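System: Recombinant human SENP1 catalytic domain, His6-tagged | Incubation: Enzyme reaction for 50 min at room temperature, dark | Medium: Tris pH 8 with BME, BSA, NP40 and catalase | Also added: 25 nM SUMO1 FRET substrate | Compound: 10 µM single point, 0.5% DMSO | Measured by: FRET fluorescence in CFP and YFP emission channels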
The depositor's hits bear a star; / = no result given.

SMILES | GRK2 inh | B2AR ag | ABHD5-PLIN5 inh | NadD inh | SENP1 inh
Cc1ccc(NC2=C/C(=N\S(=O)(=O)c3cccs3)c3ccccc3C2=O)c(C)c1 | 0.0 | 63.7* | -2.0 | 5.7 | 2.6
CC(C)(C)NC(=O)C[C@H]1C[C@H](C(=O)N2CCOCC2)[C@@]2(CCC3CCCC3)c3[nH]c4cc(-c5ccco5)ccc4c3CCN2C1=O | 24.0 | 10.7 | 31.9* | 1.9 | -44.3
S=C(NCCc1ccccn1)Nc1ccc(Cl)c(Cl)c1 | 5.0 | 53.1* | 5.2 | -5.1 | 4.8
COc1ccccc1N1CCN(CCN2C(=O)CC(=C3c4ccccc4-c4ccccc43)C2=O)CC1 | 1.0 | / | / | / | /
COc1cc(/C=C/c2ccc(O)cc2)cc(OC)c1 | 3.0 | 2.6 | -2.4 | 2.6 | -8.0
CC1CCCC(C)N1CCCNC(=O)Cn1ncc2c3ccccc3n(C)c2c1=O (centres undefined) | 0.0 | -11.6 | 14.9 | -9.8 | -55.0
COc1ccc(NC(=O)c2cn(-c3ccccc3)nc2-c2ccncc2)cc1 | 0.0 | -10.3 | 1.1 | 12.7 | 4.5
COc1cc(CC(=O)N(CC(C)C)C2CCS(=O)(=O)C2)cc(OC)c1OC (centres undefined) | 0.0 | 14.6 | -5.7 | -1.3 | -1.0
CCOc1cc(/C=C2\C(=O)N(c3nc(-c4ccc(Br)cc4)cs3)N=C2c2ccccc2)ccc1O | 3.0 | -86.7 | -0.5 | 76.5* | 2.2
CCCCC(CC)c1nnc(NC(=O)c2cccs2)s1 (centres undefined) | / | -12.3 | -3.9 | -5.7 | 1.4
Oc1ccccc1C1=Nc2ccccc2N=C(c2ccco2)C1 | 0.0 | -3.0 | -0.9 | -3.5 | 6.1
O=C(CSc1ccc(Cl)cc1)c1ccco1 | 58.0* | 2.7 | 7.9 | 3.3 | 0.5
CCc1ccc(N=Nc2ccc(O)c3[nH]cnc23)cc1 | 4.0 | -164.3 | 11.4 | 7.2 | 75.5*
CCCCN(C(=O)COc1ccc(C)cc1OC)c1c(N)n(CCC)c(=O)[nH]c1=O | 6.0 | 1.5 | 1.4 | -0.8 | 1.5
CC(C)C(NC(=O)C(C)N1C(=O)c2ccccc2C1=O)c1ccccc1 (centres undefined) | 2.0 | -33.7 | -8.6 | -8.5 | 1.9
CC[C@]12c3[nH]c4cc(CCC(=O)N(C)C)ccc4c3CCN1C(=O)[C@@H](CC(=O)NCCC1=CCCCC1)C[C@@H]2C(=O)N1CCN(C(=O)c2ccco2)CC1 | 43.0* | -5.1 | -8.0 | 1.8 | 2.4
Cn1cnc([N+](=O)[O-])c1NC(C)(C)C | 0.0 | 1.4 | -7.7 | -4.0 | 0.2
N#CC(c1ccccc1)c1ccc([N+](=O)[O-])cc1 (centres undefined) | / | / | 0.0 | 0.1 | 1.3
COc1ccc(CS(=O)(=O)/C(Cl)=C(/Cl)C(=O)Nc2ccc(OC)nc2)cc1 | 0.0 | 48.2* | 41.0* | -2.8 | 0.6
C=CCC1(Cl)C(=O)C(Cl)=C(N2CCOCC2)C1(OC)OC (centres undefined) | 3.0 | 1.1 | 1.8 | -9.0 | 1.7
Cn1c(=Nc2ccc(N3CCOCC3)cc2)ccc2ccccc21 | 5.0 | -1.1 | 3.7 | 5.3 | 2.7
CCOc1ccc(CNC(=S)N/N=C/c2cccnc2)cc1 | 0.0 | -2.4 | -1.2 | -0.6 | 1.1
O=C(c1ccco1)N(CCC(c1ccccc1)c1ccco1)Cc1ccco1 (centres undefined) | 3.0 | -10.3 | 28.4* | 45.5* | -15.2
COc1ccccc1-c1cc(-c2ccccc2)nc(SC(C(N)=O)c2ccccc2)c1C#N (centres undefined) | 2.0 | -1.5 | -0.6 | 35.8* | -9.3
Cc1ccc(S(=O)(=O)N2CCN(C(=O)CCC(=O)NCc3cccc(C(F)(F)F)c3)CC2)cc1 | 1.0 | 1.3 | -12.2 | 0.7 | -1.2
SMILES | GRK2 inh | B2AR ag | ABHD5-PLIN5 inh | NadD inh | SENP1 inh
O=C(CN1C(=O)/C(=C/c2ccco2)SC1=S)NC1CCS(=O)(=O)C1 (centres undefined) | 45.0* | -7.0 | -17.0 | 10.9 | 6.8
CC1=NN(c2nc(-c3ccc(C)cc3)cs2)C(=O)C1N=Nc1ccc2ccccc2c1 (centres undefined) | 0.0 | -2.0 | -4.1 | 43.7* | 8.5
Cc1ccc(-c2nnn(CC(=O)Nc3ccc4nn(-c5ccccc5)nc4c3)n2)o1 | 0.0 | -7.3 | 3.9 | 34.1* | -3.5
Cc1cc(C)cc(OCC(=O)N/N=C/c2ccncc2)c1 | 55.0* | -5.1 | -2.0 | 1.8 | 2.6
COc1cc2c(cc1OC)-c1c(OC)c(OC)cc3ccnc(c13)C2=O | 4.0 | 15.3 | 3.4 | 18.5 | 60.5*
CCc1ccc(C(=O)NNC(=O)CN2C(=O)NC(CC)(c3ccccc3)C2=O)cc1 (centres undefined) | 1.0 | -4.6 | -6.2 | 0.4 | 0.2
O=C1c2ccccc2C(=O)N1C1C=CC=CC=C1 | / | / | 2.4 | -1.1 | -0.4
CC1CCCC(NC(=O)c2cccc(S(=O)(=O)N3CCN(c4ccccc4)CC3)c2)C1C (centres undefined) | 3.0 | 2.2 | 0.3 | 2.3 | -1.9
Cc1ccc(NC(=O)c2ccccc2SCC(=O)N2CCCC2)cc1S(=O)(=O)N(C)C | 0.0 | 1.1 | -4.9 | 1.7 | 1.3
CC(C)(C)S(=O)N1Cc2cc(C(=O)NCc3ccc4c(c3)OCO4)nc(-c3cccc(-c4ccccc4)c3)c2[C@@H]1CCO (some centres undefined) | / | / | 6.7 | -0.2 | 1.0
Cc1ccc(C)n1-c1cc(S(=O)(=O)N2CCOCC2)ccc1N1CCCC1 | 5.0 | 4.6 | 7.6 | 34.9* | -45.7
COc1ccc(N2C(=NC(=O)CC3CCCCC3)SC3CS(=O)(=O)CC32)cc1 (centres undefined) | 0.0 | -4.9 | -9.1 | 0.9 | 0.6
O=[N+]([O-])c1cc(CN2CCN(c3ccccc3)CC2)c(O)c2ncccc12 | 0.0 | 43.7* | 1.2 | 71.2* | -3.5
c1ccc(OCCNc2nc(NCC3CC3)nc3ccsc23)cc1 | / | / | 2.6 | 4.7 | 1.0
Cc1onc(-c2ccccc2)c1C(=O)NC(=S)NNC(=O)c1ccncc1 | 74.0* | 7.8 | -4.2 | 3.8 | 1.3
COC(=O)CCSc1cc(NCCOC(C)=O)c([N+](=O)[O-])c2nonc12 | 2.0 | 61.5* | -10.3 | -3.3 | -25.3
Cc1c(C(N)=O)sc(N)c1C(=O)OC(C)C | 5.0 | -10.1 | -9.1 | -5.3 | 0.1
CCOc1ccc(S(=O)(=O)Nc2ccc(C(=O)N/N=C(\C)c3ccc(-n4ccnc4)cc3)cc2)cc1 | 0.0 | -2.2 | -6.1 | 41.5* | 1.6
Cc1cc(C)cc(OCCNC(=O)c2ccc(Br)cc2)c1 | 0.0 | -17.0 | 2.2 | -2.7 | -1.0
